p97 inhibitor: blocks human p97 ATPase activity; P55072; recombinant p97 ATPase, Kinase-Glo ATP luminescence, 3 h; inhibition, % at 8 µM; 220,000 compounds, 0.42% hits; AID 1481; in the data active = inhibition above about 15%;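 note: 0% = DMSO vehicle and 100% = wells lacking enzyme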
DTT redox prof: compounds producing H2O2 with reducing agent – biochemical, NIH compound library profiling, artefact control for MLSCN library redox annotation, primary screen; DTT-dependent redox cycling H2O2, phenol red/HRP absorbance; 100% = 100 µM peroxide control, 0% = buffer; activation, % at 10 µM; 200,000 compounds, 0.03% hits;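 active = activation of at least 50% relative to the plate's high and low controls in the primary single-dose screen; inactive = activation below 50%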;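 note: compound incubated with DTT at 0.8 mM final as the reducing agent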
RBBP9 inh: human RBBP9 hydrolase inhibition; 220,000 compounds, 0.2% hits; AID 1515; inhibition, % at 7.94 µM; O75884; recombinant RBBP9, FP-Rh probe fluorescence polarization;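 active = inhibition above the campaign mean of all tested compounds plus 3 SD, cut at about 14% in these data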;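 note: plate controls were DMSO wells with RBBP9 for no effect and wells lacking RBBP9 protein for full effect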
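System: RBBP9 protein / Quantity: 2.5 µM RBBP9 dispensing solution, before mixing / Also added: Serine-hydrolase probe FP-Rh, 375 nM pre-mixing / Dosing: 7.94 µM single dose, 0.794% DMSO / Timing: enzyme-compound preincubation 30 min, then probe labeling 45 min, 25 °C / Signal: FP readout at 525/598 nm / Controls: DMSO-treated enzyme wells and wells lacking RBBP9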
Arbovirus inh: blocks arbovirus infection. 200,000 compounds, 0.37% hits. arbovirus infection cell-based antiviral screen. inhibition, % at 10 µM; in the data active = inhibition above about 30%
PKD1 inh: inhibitors of human PKD1 kinase | Q15139 | PKD1 kinase fluorescence polarization assay | inhibition, % (no concentration beside the values) | 200,000 compounds, 0.056% hits; in the data active = inhibition above about 50%
Target sequence (Q15139 whole entry, looked up): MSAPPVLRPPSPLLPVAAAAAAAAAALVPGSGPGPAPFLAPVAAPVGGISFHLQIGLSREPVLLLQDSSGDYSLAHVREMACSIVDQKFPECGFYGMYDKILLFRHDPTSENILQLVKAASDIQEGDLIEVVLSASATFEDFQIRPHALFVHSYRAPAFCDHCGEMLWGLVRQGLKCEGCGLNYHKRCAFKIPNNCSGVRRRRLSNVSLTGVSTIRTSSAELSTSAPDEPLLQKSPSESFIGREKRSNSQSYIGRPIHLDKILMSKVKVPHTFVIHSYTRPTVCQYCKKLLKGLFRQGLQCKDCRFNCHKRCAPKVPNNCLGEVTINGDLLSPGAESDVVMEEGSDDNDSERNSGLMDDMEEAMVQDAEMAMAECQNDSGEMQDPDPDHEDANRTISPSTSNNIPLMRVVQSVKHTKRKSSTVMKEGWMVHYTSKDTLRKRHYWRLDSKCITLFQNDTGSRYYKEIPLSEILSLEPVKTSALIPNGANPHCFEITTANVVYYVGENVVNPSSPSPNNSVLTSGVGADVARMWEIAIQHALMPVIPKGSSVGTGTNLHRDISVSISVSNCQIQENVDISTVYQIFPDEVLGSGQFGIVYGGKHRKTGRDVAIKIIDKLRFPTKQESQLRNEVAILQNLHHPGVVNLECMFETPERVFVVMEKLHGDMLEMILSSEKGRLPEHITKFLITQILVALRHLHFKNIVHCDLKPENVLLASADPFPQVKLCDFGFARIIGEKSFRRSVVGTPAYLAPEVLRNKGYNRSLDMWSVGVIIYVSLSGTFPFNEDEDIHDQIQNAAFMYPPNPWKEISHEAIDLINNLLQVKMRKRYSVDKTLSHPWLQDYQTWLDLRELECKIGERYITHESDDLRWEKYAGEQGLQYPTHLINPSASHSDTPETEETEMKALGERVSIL
Wee1 degr inh: inhibitors of human Wee1 degradation; P30291; HeLa Luc-Wee1K328M stability, luciferase luminescence; 100% = proteasome inhibitor MG132 effect; reporter increase, % at 5 µM; 220,000 compounds, 1.2% hits;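 active = activation above the mean of all tested compounds plus 3 SD, set per screening run, cut at about 8.8% in these data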;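 note: cells exposed to compound for 20 h before luminescence read; 0% = DMSO alone and 100% = MG132 at 30 µM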
Wee1 degr conf: confirmation of human Wee1 degradation inhibitors. shares compounds with Wee1 degr inh. HeLa Luc-Wee1K328M degradation, luminescence; vehicle 0%, proteasome-blocked wells 100%. activation, % at 5 µM. 1,100 compounds, 4% hits; in the data active = activation above about 8.9%
p97 confirm: human p97 ATPase inhibition, confirmation | recombinant p97 ATPase, Kinase-Glo ATP luminescence | AID 1517 | shares compounds with p97 inhibitor | inhibition, % at 8 µM | 760 compounds, 44% hits;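 active = percent inhibition of p97 ATPase above a set limit, the primary screen's mean plus 3 SD, cut at about 15% in these data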;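 note: 0% = DMSO wells and 100% = wells lacking p97 protein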
The depositor's hits bear a star; . = no result given; ! = a repeat was not active. The list is not random: actives were taken first. Their share in the collection is about 2.2%.

SMILES | p97 inhibitor | DTT redox prof | RBBP9 inh | Arbovirus inh | PKD1 inh | Wee1 degr inh | p97 confirm | others
CC12CN3CC(C)(CN(C1)C3c1cccnc1)C2=O (stereo not given) | -1.3 | -3.8 | -6.9 | 3.1 | -13.3 | 5.3 | .
CN[C@H]1C[C@H]2O[C@@](C)([C@H]1OC)n1c3ccccc3c3c4c(c5c6ccccc6n2c5c31)C(=O)NC4 | 15.2* | 0.7 | -0.3 | -42.2 | . | . | 11.9
COCCCn1c(N)c(C(=O)NCc2ccco2)c2nc3ccccc3nc21 | 36.6* | . | 2.6 | . | . | -2.8 | 19.4*
O=C(COc1ccccc1)N1CCN(C/C=C/c2ccccc2)CC1 | -4.1 | 0.7 | 2.6 | 2.5 | 1.8 | 1.5 | .
CCC(C)N1C(=O)/C(=C/c2ccc3c(c2)CCN3CCCCl)C(=O)NC1=S (stereo not given) | 1.4 | 0.5 | -0.1 | -10.7 | 9.5 | -2.2 | .
Cc1cc2c(C(C)C)c(O)c(O)c(C=O)c2c(O)c1-c1c(C)cc2c(C(C)C)c(O)c(O)c(C=O)c2c1O | 20.6*! | -0.4 | 9.0 | -43.4 | -0.1 | -2.2 | 77.2*
Cn1c(O)c(/C=C/C=Nc2ccccc2)c(=O)n(C)c1=S | 2.9 | 0.1 | -46.1 | 1.6 | -10.2 | -3.3 | .
CC(C)(C)OC(=O)c1c(N)n(Cc2ccco2)c2nc3ccccc3nc12 | 15.8* | 0.5 | -8.7 | -15.9 | -1.2 | -2.4 | 4.8
CC(C)CCNC(=O)c1c(N)n(CC2CCCO2)c2nc3ccccc3nc12 (stereo not given) | -1.5 | 0.3 | -6.5 | -49.0 | 1.7 | -1.2 | .
O=C(COc1ccc(Cl)cc1)N1CCN(C/C=C/c2ccccc2)CC1 | -5.2 | -0.2 | -5.2 | -7.5 | 9.6 | 17.4* | . | Wee1 degr conf=3.4
CC12CN3CC(C)(CN(C1)C3c1cccs1)C2O (stereo not given) | 5.2 | 3.5 | -4.8 | 3.7 | -6.7 | 12.9* | . | Wee1 degr conf=0.1
Nc1c(C(=O)NCCN2CCOCC2)c2nc3ccccc3nc2n1Cc1ccccc1 | 34.8* | . | 3.7 | . | . | -2.7 | -0.5
CCOc1ccc([N+](=O)[O-])cc1CNCCc1ccccc1 | 1.8 | 0.0 | -1.3 | -14.2 | -3.9 | 11.0* | . | Wee1 degr conf=-1.8
CN1CCN(Cc2nc3ccccc3n2C)CC1 | 2.6 | -0.1 | -9.4 | -0.9 | -9.6 | -1.1 | .
CCC(C)NC(=O)c1c(N)n(CC2CCCO2)c2nc3ccccc3nc12 (stereo not given) | 28.9* | -0.6 | 11.2 | -13.6 | -4.3 | 1.0 | -4.4
CN1c2ccc([N+](=O)[O-])cc2CC2(C(=O)NC(=O)N(c3ccccc3)C2=O)C1c1ccccc1 (stereo not given) | 1.3 | 0.6 | -2.0 | 7.1 | 3.2 | -2.1 | .
COCCCn1c(N)c(C(=O)OC(C)COC)c2nc3ccccc3nc21 (stereo not given) | 15.3* | -2.8 | 1.3 | 1.2 | -7.8 | 0.1 | 5.5
Cc1[nH]n(-c2ccccc2)c(=O)c1C(c1ccc([N+](=O)[O-])cc1)c1c(C)[nH]n(-c2ccccc2)c1=O | 39.9* | 0.3 | -1.9 | 1.3 | 11.4 | 0.1 | 7.6
CC1(C)C2([N+](=O)[O-])CN3CC1([N+](=O)[O-])CN(C2)C3c1cccnc1 (stereo not given) | 10.2 | . | -2.8 | . | . | 14.4* | . | Wee1 degr conf=-0.1
CCOc1ccc(Cl)cc1CNCCc1ccccc1F | -4.1 | . | -2.8 | . | . | -1.5 | .
CCN(CC)CCCN=Cc1c(O)n(-c2ccccc2F)c(=O)[nH]c1=O | -0.7 | -0.7 | -4.8 | 10.1 | -8.7 | 36.2* | . | Wee1 degr conf=-1.2
Nc1c(C(=O)NCCc2ccccc2)c2nc3ccccc3nc2n1CCN1CCOCC1 | -4.6 | 3.2 | -2.0 | -32.4 | -3.9 | -1.3 | .
Cn1c(NN=O)nc2ccccc21 | 1.7 | 6.5 | -6.9 | -31.2 | 2.9 | 15.2* | . | Wee1 degr conf=2.0
Cc1cccc(-n2c(-c3ccccc3)nc3ccccc3c2=O)n1 | 6.0 | -0.9 | -3.8 | 0.2 | -5.5 | -4.2 | .
COC(=O)C1=C(N)Oc2cc(C)oc(=O)c2C12C(=O)Nc1ccccc12 (stereo not given) | 7.1 | -0.1 | -3.0 | 7.9 | -4.0 | 4.0 | .

Source: PubChem
